Laboratory results published in ChEMBL document CHEMBL1138080, “Design and synthesis of novel 2-amino-5-hydroxyindole derivatives that inhibit human 5-lipoxygenase” (J Med Chem, 2006).

The molecules below were run against T1, Polyunsaturated fatty acid 5-lipoxygenase (Homo sapiens, UniProt P09917) (assay: Inhibition of 5-LOX in A23187 and arachidonic acid-stimulated […]).
T1 sequence (P09917 whole entry): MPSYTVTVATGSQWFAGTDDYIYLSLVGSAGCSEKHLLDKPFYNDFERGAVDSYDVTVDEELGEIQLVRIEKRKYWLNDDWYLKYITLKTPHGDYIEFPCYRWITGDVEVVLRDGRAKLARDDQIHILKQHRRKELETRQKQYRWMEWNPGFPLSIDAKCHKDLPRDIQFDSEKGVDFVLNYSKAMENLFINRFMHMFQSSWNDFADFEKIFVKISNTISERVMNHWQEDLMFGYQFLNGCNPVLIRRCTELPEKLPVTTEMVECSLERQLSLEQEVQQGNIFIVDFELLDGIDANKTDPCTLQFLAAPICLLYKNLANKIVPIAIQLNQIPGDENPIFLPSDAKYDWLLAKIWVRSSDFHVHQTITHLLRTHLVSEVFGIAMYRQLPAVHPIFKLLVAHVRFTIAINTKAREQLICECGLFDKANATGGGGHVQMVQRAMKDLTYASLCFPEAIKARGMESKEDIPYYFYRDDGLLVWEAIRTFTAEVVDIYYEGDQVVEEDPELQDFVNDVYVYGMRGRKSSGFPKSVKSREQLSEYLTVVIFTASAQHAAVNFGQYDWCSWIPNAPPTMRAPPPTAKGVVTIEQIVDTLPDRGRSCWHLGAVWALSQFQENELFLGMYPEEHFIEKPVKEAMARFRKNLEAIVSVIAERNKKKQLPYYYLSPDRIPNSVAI
In short: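 Human PMNL (10^7/mL in PBS with glucose and 1 mM CaCl2) were preincubated with compound at 37 °C. They were then challenged with 2.5 µM A23187 plus 20 µM exogenous arachidonic acid for 10 min at 37 °C. The reaction was stopped with methanol and 5-LO products were quantified against a prostaglandin B1 standard.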

IC50 [µM] | Structure (SMILES)
5.9 | CCOC(=O)c1c(NC(C)c2ccccc2)[nH]c2ccccc12 (stereo not given)
4.1 | CC(Nc1[nH]c2ccc(O)cc2c1C#N)c1ccccc1 (stereo not given)
4.6 | CCOC(=O)c1c(NC(C)c2ccccc2)[nH]c2ccc(O)cc12 (stereo not given)
5.8 | CCOC(=O)c1c(N2CCN(c3ccc(Cl)cc3)CC2)[nH]c2ccc(O)cc12

What follows are molecules tested against T2, Polyunsaturated fatty acid 5-lipoxygenase (Homo sapiens) (UniProt P09917) (assay: Inhibition of 5-LOX in A-23187-stimulated […] at 10 uM).
T2 sequence (whole entry): T1 sequence (P09917 whole entry)
In short: (§1)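 Freshly isolated human PMNL (10^7 in 1 mL PBS with 1 mg/mL glucose and 1 mM CaCl2) were preincubated with compound at 37 °C. They were then stimulated with 2.5 µM ionophore A23187 for 10 min at 37 °C and stopped with methanol, with prostaglandin B1 added as standard.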

inhibition [%] | Structure (SMILES)
0 | CCOC(=O)c1c(N2CCN(C)CC2)[nH]c2ccc(O)cc12
22 | CCOC(=O)c1c(N2CCN(c3ccc(F)cc3)CC2)[nH]c2ccc(O)cc12
22 | CCOC(=O)c1c(N2CCN(c3ccccc3)CC2)[nH]c2ccc(O)cc12
0 | CCOC(=O)c1c(N2CCCC2)[nH]c2ccc(O)cc12
0 | CCOC(=O)c1c(N2CCOCC2)[nH]c2ccc(O)cc12
84 | CCOC(=O)c1c(N2CCN(c3ccc(Cl)cc3)CC2)[nH]c2ccc(O)cc12
15 | CCOC(=O)c1c(N2CCN(Cc3ccccc3)CC2)[nH]c2ccc(O)cc12

Further lines, the molecule ahead of its results:

Structure (SMILES) | inhibition [%]
CCOC(=O)c1c(NC(C)c2ccccc2)[nH]c2ccccc12 (stereo not given) | 53
CCOC(=O)c1c(Nc2ccc(C)cc2)[nH]c2ccc(O)cc12 | 76
CC(=O)N(O)C/C=C/c1cccc(Oc2ccccc2)c1 | 93
CCOC(=O)c1c(N(C)C)[nH]c2ccc(O)cc12 | 0
Nc1[nH]c2ccc(O)cc2c1C(=O)c1ccccc1 | 0
CCOC(=O)c1c(N2CCCCC2)[nH]c2ccc(O)cc12 | 0
C=CCN(CC=C)c1[nH]c2ccc(O)cc2c1C(=O)OCC | 71
CCOC(=O)c1c(Nc2cccnc2)[nH]c2ccc(O)cc12 | 19
CC(Nc1[nH]c2ccc(O)cc2c1C#N)c1ccccc1 (stereo not given) | 85
N#Cc1c(N)[nH]c2ccc(O)cc12 | 0
COC(=O)c1c(NC(C)c2ccccc2)[nH]c2ccc(O)cc12 (racemic) | 77
CCOC(=O)c1c(NC(C)c2ccccc2)[nH]c2ccc(O)cc12 (stereo not given) | 94
COC(=O)c1c(NC(C)c2ccccc2)[nH]c2ccccc12 (stereo not given) | 48
CC(=O)c1c(N)[nH]c2ccc(O)cc12 | 0
CCOC(=O)c1c(Nc2ccccc2)[nH]c2ccc(O)cc12 | 65
CCOC(=O)c1c(N2CCN(c3ccccc3)CC2)n(C)c2ccc(OC)cc12 | 14

What follows are molecules tested against T2, Polyunsaturated fatty acid 5-lipoxygenase (Homo sapiens) (assay: Inhibition of 5-LOX at 10 uM).
In short: (§2)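 5-LO was human recombinant, expressed in E. coli JM 109 (pT3-5LO). Lysis, ammonium sulfate precipitation and a 100000g spin gave the S100 supernatant used as enzyme source. The assay contained 1 mM ATP and test compound or DMSO vehicle, and the enzyme was incubated with 20 µM arachidonic acid.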

inhibition [%] | Structure (SMILES)
81 | CCOC(=O)c1c(N2CCN(c3ccc(F)cc3)CC2)[nH]c2ccc(O)cc12
79 | CCOC(=O)c1c(N2CCN(c3ccccc3)CC2)[nH]c2ccc(O)cc12
69 | CCOC(=O)c1c(N2CCN(c3ccc(Cl)cc3)CC2)[nH]c2ccc(O)cc12
61 | CCOC(=O)c1c(N2CCN(Cc3ccccc3)CC2)[nH]c2ccc(O)cc12

Second part, the molecule before the results:

Structure (SMILES) | inhibition [%]
CCOC(=O)c1c(NC(C)c2ccccc2)[nH]c2ccccc12 (stereo not given) | 51
CCOC(=O)c1c(Nc2ccc(C)cc2)[nH]c2ccc(O)cc12 | 77
CC(=O)N(O)C/C=C/c1cccc(Oc2ccccc2)c1 | 86
C=CCN(CC=C)c1[nH]c2ccc(O)cc2c1C(=O)OCC | 65
CCOC(=O)c1c(Nc2cccnc2)[nH]c2ccc(O)cc12 | 24
CC(Nc1[nH]c2ccc(O)cc2c1C#N)c1ccccc1 (stereo not given) | 62
COC(=O)c1c(NC(C)c2ccccc2)[nH]c2ccc(O)cc12 (racemic) | 94
CCOC(=O)c1c(NC(C)c2ccccc2)[nH]c2ccc(O)cc12 (stereo not given) | 72
COC(=O)c1c(NC(C)c2ccccc2)[nH]c2ccccc12 (stereo not given) | 42
CCOC(=O)c1c(Nc2ccccc2)[nH]c2ccc(O)cc12 | 80
CCOC(=O)c1c(N2CCN(c3ccccc3)CC2)n(C)c2ccc(OC)cc12 | 36

What follows are molecules tested against T1, Polyunsaturated fatty acid 5-lipoxygenase (assay: Inhibition of 5-LOX).
In short: as §2

IC50 [µM] | Structure (SMILES)
3.1 | CCOC(=O)c1c(N2CCN(c3ccccc3)CC2)[nH]c2ccc(O)cc12
2.3 | CCOC(=O)c1c(N2CCN(c3ccc(Cl)cc3)CC2)[nH]c2ccc(O)cc12

The next lines start with the molecule.

Structure (SMILES) | IC50 [µM]
CCOC(=O)c1c(NC(C)c2ccccc2)[nH]c2ccccc12 (stereo not given) | 9.8
CCOC(=O)c1c(Nc2ccc(C)cc2)[nH]c2ccc(O)cc12 | 5
CCOC(=O)c1c(Nc2cccc(Cl)c2)[nH]c2ccc(O)cc12 | 0.3
C=CCN(CC=C)c1[nH]c2ccc(O)cc2c1C(=O)OCC | 7.1
CC(Nc1[nH]c2ccc(O)cc2c1C#N)c1ccccc1 (stereo not given) | 10
CCOC(=O)c1c(NC(C)c2ccccc2)[nH]c2ccc(O)cc12 (stereo not given) | 3
CCOC(=O)c1c(Nc2ccccc2)[nH]c2ccc(O)cc12 | 2.3

These molecules were tested against T1, Polyunsaturated fatty acid 5-lipoxygenase (assay: Inhibition of 5-LOX in A-23187-stimulated PNML).
In short: as §1

IC50 [µM] | Structure (SMILES)
> 20 | CCOC(=O)c1c(N2CCN(c3ccccc3)CC2)[nH]c2ccc(O)cc12
5 | CCOC(=O)c1c(N2CCN(c3ccc(Cl)cc3)CC2)[nH]c2ccc(O)cc12

The remaining lines, values behind:

Structure (SMILES) | IC50 [µM]
CCOC(=O)c1c(NC(C)c2ccccc2)[nH]c2ccccc12 (stereo not given) | 9.7
CCOC(=O)c1c(Nc2ccc(C)cc2)[nH]c2ccc(O)cc12 | 5.2
CCOC(=O)c1c(Nc2cccc(Cl)c2)[nH]c2ccc(O)cc12 | 2.4
C=CCN(CC=C)c1[nH]c2ccc(O)cc2c1C(=O)OCC | 7.2
CC(Nc1[nH]c2ccc(O)cc2c1C#N)c1ccccc1 (stereo not given) | 2.8
CCOC(=O)c1c(NC(C)c2ccccc2)[nH]c2ccc(O)cc12 (stereo not given) | 1.2
CCOC(=O)c1c(Nc2ccccc2)[nH]c2ccc(O)cc12 | 7.3
